An excerpt weighted towards active compounds, which were near 2.2% of everything screened.
PGC1a acetyl inh – modulators of PGC1a acetylation. actives 0.17% (n = 350,000). U2OS PGC1a acetylation, AlphaScreen anti-acetyl-lysine; with virally co-expressed GCN5 acetyltransferase. inhibition, % at 15.6 µM;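 active means every replicate shows inhibition of at least 40%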
SIRT5 block – inhibitors of human sirtuin-5 desuccinylase | Q9NXA8 | Purified SirT5, succinyl-peptide AMC, trypsin-coupled fluorescence | inhibition, % at 15 µM | actives 1.1% (n = 330,000) | AID 652115; in the data active means inhibition above about 15%
Target sequence (Q9NXA8 whole entry, looked up): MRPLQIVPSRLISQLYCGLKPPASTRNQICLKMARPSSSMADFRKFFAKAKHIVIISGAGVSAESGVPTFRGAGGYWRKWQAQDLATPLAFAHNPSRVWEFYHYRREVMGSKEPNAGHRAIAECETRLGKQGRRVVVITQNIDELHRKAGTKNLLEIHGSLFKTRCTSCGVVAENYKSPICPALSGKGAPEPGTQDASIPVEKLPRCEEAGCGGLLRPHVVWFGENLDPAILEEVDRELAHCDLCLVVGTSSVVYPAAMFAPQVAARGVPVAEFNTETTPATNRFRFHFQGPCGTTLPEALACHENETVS
FN deposition inh – fibronectin deposition inhibition | AID 743247 | AH1F fibroblasts, Alexa488-fibronectin deposition fluorescence, overnight | actives 0.086% (n = 350,000) | inhibition, % at 12.6 µM;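 active means mean inhibition across replicates of 30% or more, regardless of how many single replicates reach that level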
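Material: AH1F fibroblasts assembling fluorescent fibronectin matrix; amount: 10000 AH1F cells/well; medium: DMEM, 2% serum; reagent: Alexa488-fibronectin, 24 nM final in well; dosing: single compound dose, delivered by pin transfer; incubation: 1 h adhesion, overnight exposure; detection: fluorescence after three HBSS washes, excitation 485 nm, emission 525 nm; measure: fibronectin deposition inhibition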
FGF22 binding – binders of recombinant human FGF22 by thermal shift. SYPRO orange fluorescence; percent of sucrose octasulfate shift, DMSO zero. activity (Tm shift, normalised), % at 9.99 µM. actives 1.5% (n = 340,000). Q9HCT0. AID 651658;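 active means mean Tm shift, scaled 0 neutral to 100 positive control, at about 1.3% or above, every replicate too, limit read from the data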
Target sequence (Q9HCT0 whole entry, looked up): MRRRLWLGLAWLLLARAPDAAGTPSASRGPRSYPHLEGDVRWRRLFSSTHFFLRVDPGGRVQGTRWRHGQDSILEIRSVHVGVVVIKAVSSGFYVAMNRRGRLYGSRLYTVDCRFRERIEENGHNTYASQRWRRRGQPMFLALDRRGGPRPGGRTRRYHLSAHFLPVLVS
ERAP1 HTS inh – blocks human ERAP1 aminopeptidase activity; inhibition, % at 10.7 µM; AID 652197; Q9NZ08; actives 0.15% (n = 340,000); recombinant ERAP1, Leu-AMC fluorescence, 60 min;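 active means mean replicate inhibition of at least 30%, or all replicates individually reaching that 30% level; inactive means mean below 30% and not every replicate reaching it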
Large screens that a line does not name were inactive.

CC1(C)C2CC=C(/C=N/NC(=O)c3ccccc3O)C1C2 (stereo not given)	FGF22 binding 43
COCC(=O)N(C)C[C@H]1Oc2ncc(-c3ccc(C)cc3)cc2C(=O)N([C@H](C)CO)C[C@H]1C	none
C[C@@H]1CN([C@H](C)CO)S(=O)(=O)c2ccc(Br)cc2O[C@H]1CN(C)Cc1cccc(C(=O)O)c1	none (no result: FN deposition inh)
COc1ccc(/C=N/Nc2nc(N3CCCC3)nc(N3CCCC3)n2)cc1	none (no result: SIRT5 block)
CCCC[C@@H]1C=C(C(=O)O)[C@H](c2ccc(Cl)cc2)N1S(=O)(=O)c1ccc(C)cc1	none
O=C(C[C@@H]1CC[C@H](NC(=O)C2CCOCC2)[C@H](CO)O1)Nc1nccs1	none
CC(C)(C)NC(=O)C(c1ccccn1)N(C(=O)c1csnn1)C1CCCC1 (stereo not given)	SIRT5 block 27
CC(C)c1nc2sc3c(NCc4ccco4)ncnc3c2c2c1COC(C)(C)C2	PGC1a acetyl inh 59.4 (no result: SIRT5 block, FN deposition inh, FGF22 binding, ERAP1 HTS inh)
C[C@H](CO)N1C[C@H](C)[C@H](CN(C)Cc2ccc(C(=O)Nc3ccccc3N)cc2)Oc2ccc(NS(=O)(=O)c3cccs3)cc2C1=O	none (no result: FN deposition inh)
Cc1noc(C)c1NC(=O)N(C)C[C@H]1OCCCC[C@@H](C)Oc2ccc(NC(=O)c3ccncc3)cc2C(=O)N([C@@H](C)CO)C[C@H]1C	none (no result: FN deposition inh)
COc1ccc(S(=O)(=O)N(C)C[C@H]2Oc3cc(C#CC4CCCC4)ccc3S(=O)(=O)N([C@@H](C)CO)C[C@H]2C)cc1	none
CC1CN(C(=S)SCCN2C(=O)CCC2=O)CC(C)O1 (stereo not given)	FGF22 binding 43.5
C[C@H]1CN([C@@H](C)CO)C(=O)Cc2cc(NS(=O)(=O)c3ccc(Cl)cc3)ccc2O[C@H]1CN(C)Cc1ccc(Oc2ccccc2)cc1	none
O=C(CCNc1n[nH]c(=O)[nH]c1=O)N1CCCCC1	none (no result: SIRT5 block, FGF22 binding, ERAP1 HTS inh)
COc1ccccc1S(=O)(=O)N[C@H]1C=C[C@@H](CC(=O)N2CCCCC2)O[C@H]1CO	none (no result: FN deposition inh)
c1ccc(-c2cncnc2)cc1	SIRT5 block 25
NS(=O)(=O)c1ccc(CCNC(=O)c2ccc(C#CC3(O)CCCCC3)cc2)cc1	SIRT5 block 111.5 (no result: PGC1a acetyl inh)
C[C@H](CO)N1C[C@H](C)[C@H](CN(C)S(=O)(=O)c2ccc(Cl)cc2)Oc2ccc(NC(=O)Nc3ccc(F)cc3)cc2C1=O	SIRT5 block 15.2 (no result: FN deposition inh)
CC(C)NC(=O)Nc1ccc2c(c1)C(=O)N([C@@H](C)CO)C[C@@H](C)[C@H](CN(C)Cc1ccc3c(c1)OCO3)OCCCC[C@H](C)O2	none (no result: SIRT5 block, ERAP1 HTS inh)
CCCN1[C@@H]2c3ccc(-c4ccc(C(=O)N(C)C)cc4)c(=O)n3C[C@@H]2[C@@H](CO)[C@@H]1C(=O)NCC	none (no result: PGC1a acetyl inh, FN deposition inh)
C[C@@H]1CN([C@H](C)CO)C(=O)Cc2cc(NC(=O)CCC(F)(F)F)ccc2O[C@@H]1CN(C)Cc1ccc(Cl)c(Cl)c1	none (no result: FN deposition inh)
CCOC(=O)C1=CC[C@@H](c2ccc(OC)cc2)[C@@H]1C(=O)c1ccccc1	none (no result: FN deposition inh)
COc1ccc(NC(=O)Nc2ccc3c(c2)C(=O)N([C@H](C)CO)C[C@H](C)[C@@H](CN(C)S(C)(=O)=O)OCCCC[C@H](C)O3)cc1	none (no result: FN deposition inh)
C[C@@H]1CN([C@@H](C)CO)C(=O)c2cc(NS(=O)(=O)c3ccc(F)cc3)ccc2O[C@@H](C)CCCCO[C@@H]1CN(C)S(=O)(=O)c1ccc(Cl)cc1	SIRT5 block 25
O=C(C[C@H]1C[C@H]2c3cc(NC(=O)Nc4ccccc4F)ccc3O[C@H]2[C@@H](CO)O1)NCc1ccncc1	SIRT5 block 16
Cc1ccc(C)c(NC(=O)C2CC(O)CN2C(=O)Oc2ccccc2)c1 (stereo not given)	ERAP1 HTS inh 39
O=C(NP(=O)(N1CCCC1)N1CCCC1)C1=C(N2CCOCC2)/C(=C/c2cccc([N+](=O)[O-])c2)CC1	FGF22 binding 44.4
C[C@H](CO)N1C[C@H](C)[C@@H](CN(C)Cc2ccc(Cl)c(Cl)c2)Oc2ccc(NS(=O)(=O)c3ccccc3)cc2CC1=O	SIRT5 block 28
O=C1OC(c2cccs2)=N/C1=C/c1ccc(-c2cccc(C(=O)O)c2)o1	FGF22 binding 9.4 (no result: PGC1a acetyl inh)
COc1ccc(S(=O)(=O)Nc2ccc3c(c2)C(=O)N([C@@H](C)CO)C[C@H](C)[C@@H](CN(C)S(=O)(=O)c2ccc(F)cc2)O3)cc1	none

Screens (PubChem BioAssay)
